Assay results from ChEMBL document CHEMBL1157618, “Noncovalent tripeptidyl benzyl- and cyclohexyl-amine inhibitors of the cysteine protease caspase-1” (J Med Chem, 2010).
Active and inactive are the calls of the source. The calls are words filed in the database; no cut-off is given here.

How the values were obtained:
HT-29 = assay: Cytotoxicity against human HT-29 cells at <=200 uM after 24 hrs by MTT assay; assay type: functional, cell-based
Outline: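 HT29 colon cancer cells seeded at 1 × 10⁵ cells/well in RPMI 1640, adhered overnight at 37 °C, then exposed to various compound concentrations (up to 200 μM) for 24 h at 37 °C. MTT ([…] in RPMI 1640) added for 1 h at 37 °C; cells lysed, crystals dissolved in isopropanol, absorbance read at 570 nm.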

Caspase-3 (Homo sapiens) = target: T1, Caspase-3 (Homo sapiens) (UniProt P42574); assay: Inhibition of caspase 3
T1 sequence (whole entry): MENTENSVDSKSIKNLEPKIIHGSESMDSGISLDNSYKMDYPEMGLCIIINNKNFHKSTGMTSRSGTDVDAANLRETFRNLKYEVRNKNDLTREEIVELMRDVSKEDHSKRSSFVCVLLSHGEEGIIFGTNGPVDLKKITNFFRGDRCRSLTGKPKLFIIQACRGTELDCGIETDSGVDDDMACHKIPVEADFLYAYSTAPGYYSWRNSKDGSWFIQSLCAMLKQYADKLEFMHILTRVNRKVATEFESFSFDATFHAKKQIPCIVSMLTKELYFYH

Activity (Caspase-3 (Homo sapiens)) | SMILES | Activity (HT-29)
 | CC(C)[C@H](NC(=O)c1ccc2ccccc2c1)C(=O)N[C@@H](C)C(=O)N[C@H](CNCc1ccc2c(c1)OCO2)CC(=O)O | Not toxic
 | COc1ccccc1CNC[C@H](CC(=O)O)NC(=O)[C@H](C)NC(=O)[C@@H](NC(=O)c1ccc2ccccc2c1)C(C)C | Not toxic
 | CC(C)[C@H](NC(=O)c1ccc2ccccc2c1)C(=O)N[C@@H](C)C(=O)N[C@H](CNCc1ccc(O)cc1)CC(=O)O | Not toxic
 | CC(C)[C@H](NC(=O)c1ccc2ccccc2c1)C(=O)N[C@@H](C)C(=O)N[C@H](CNCc1ccc(C(N)=O)cc1)CC(=O)O | Not toxic
inactive | CC(C)[C@H](NC(=O)c1ccc2ccccc2c1)C(=O)N[C@@H](C)C(=O)N[C@H](CNCc1ccccc1O)CC(=O)O | Not toxic
 | CC(C)[C@H](NC(=O)c1ccc2ccccc2c1)C(=O)N[C@@H](C)C(=O)N[C@H](CNCc1ccccc1)CC(=O)O | Not toxic
 | CC(C)[C@H](NC(=O)c1ccc2ccccc2c1)C(=O)N[C@@H](C)C(=O)N[C@H](CNCc1ccccc1F)CC(=O)O | Not toxic
 | CC(C)[C@H](NC(=O)c1ccc2ccccc2c1)C(=O)N[C@@H](C)C(=O)N[C@@H](CC(=O)O)CN(C)Cc1ccccc1 | Not toxic
 | CC(C)[C@H](NC(=O)c1ccc2ccccc2c1)C(=O)N[C@@H](C)C(=O)N[C@H](CCCc1ccccc1)CC(=O)O | Not toxic
 | CC(C)[C@H](NC(=O)c1ccc2ccccc2c1)C(=O)N[C@@H](C)C(=O)N[C@H](CNC1CCCCC1)CC(=O)O | Not toxic
 | CC(C)[C@H](NC(=O)c1ccc2ccccc2c1)C(=O)N[C@@H](C)C(=O)N[C@@H](CC(=O)O)CN(C)C1CCCCC1 | Not toxic
